Consider 15 molecules from ChEMBL document CHEMBL1122281, “Synthesis and antifilarial activity of N-[4-[[4-alkoxy-3-[(dialkylamino)methyl]phenyl]amino]- 2-pyrimidinyl]-N'-phenylguanidines” (J Med Chem, 1983).

In data set [1] the test system is Litomosoides carinii. Kind of data set: Antifilarial activity against Litomosoides carinii infections in the Jird at dose 100 mg/kg administered orally. Format: functional. The following applies: route oral. In short, it runs like this: (§1)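 L. carinii-infected jirds were dosed. Survivors were killed 55–70 days after the first dose, and the pleural and peritoneal cavities were searched for adult worms. Live worms at autopsy were scored as a percentage relative to sham-dosed controls. Adult worm reduction above 60% was the activity criterion.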

In data set [2] the test system is Litomosoides carinii. Kind of data set: Antifilarial activity against Litomosoides carinii infections in the Jird at dose 25 mg/kg administered orally. Type of data set: functional. The following applies: route oral. In short, it runs like this:
as §1

In data set [3] the test system is Litomosoides carinii. Put plainly: Antifilarial activity against Litomosoides carinii infections in the Jird at dose 25 mg/kg administered subcutaneously. Format: functional. The following applies: route subcutaneous. The procedure, abridged:
as §1

For data set [4], the system named is Litomosoides carinii. Kind of data set: Antifilarial activity against Litomosoides carinii infections in the Jird at dose 3 mg/kg administered orally. Type of data set: functional. The following applies: route oral. In short, it runs like this: as §1
For data set [5], the system named is Litomosoides carinii. Put plainly: Antifilarial activity against Litomosoides carinii infections in the Jird at dose 6 mg/kg administered subcutaneously. Format: functional. The following applies: route subcutaneous. In short, it runs like this: as §1
Data set [6] can be described thus: Antifilarial activity against Litomosoides carinii infections in the Jird at dose 100 mg/kg administered subcutaneously; two or more animals died prematurely considered to be drug toxicity. Type of data set: organism-based, Meriones unguiculatus. Further details: dose 100 mg/kg, route subcutaneous. The following applies: gerbil, in vivo, sc. The procedure, abridged: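 Jirds infected with Litomosoides carinii. Surviving animals killed 55–70 days after first drug dose; pleural and peritoneal cavities searched for adult worms. Live worm count at autopsy scored as percentage relative to sham-dosed controls. Activity criterion: adult worm reduction exceeding 60%.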

Data set [7] deals with Litomosoides carinii. Put plainly: Antifilarial activity against Litomosoides carinii infections in the Jird at dose 0.5 mg/kg administered orally. The following applies: route oral. Type of data set: functional. The procedure, abridged:
as §1

The subject of data set [8] is Litomosoides carinii. Put plainly: (§2) Antifilarial activity against Litomosoides carinii infections in the Jird at dose 100 mg/kg administered subcutaneously. Type of data set: functional. The following applies: route subcutaneous. The procedure, abridged:
as §1

Data set [9] concerns Litomosoides carinii. Described as §2. Type of data set: functional. The following applies: route subcutaneous. The procedure, abridged:
as §1
This is another data set of the same source.

Data set [10] deals with Litomosoides carinii. Put plainly: Antifilarial activity against Litomosoides carinii infections in the Jird at dose 12 mg/kg administered orally. Type of data set: functional. The following applies: route oral. The procedure, abridged:
as §1

In data set [11] the test system is Litomosoides carinii. Put plainly: Antifilarial activity against Litomosoides carinii infections in the Jird at dose 50 mg/kg administered orally. Type of data set: functional. The following applies: route oral. In short, it runs like this:
as §1

Data set [12] concerns Litomosoides carinii. Put plainly: Antifilarial activity against Litomosoides carinii infections in the Jird at dose 400 mg/kg administered orally. Type of data set: functional. The following applies: route oral. The procedure, abridged:
as §1

Data set [13] relates to Litomosoides carinii. Put plainly: Antifilarial activity against Litomosoides carinii infections in the Jird at dose 400 mg/kg administered subcutaneously. The following applies: route subcutaneous. Format: functional. The procedure, abridged: as §1
Data set [14] concerns Litomosoides carinii. Kind of data set: Antifilarial activity against Litomosoides carinii infections in the Jird at dose 200 mg/kg administered orally. Format: functional. The following applies: route oral. In short, it runs like this:
as §1

Data set [15] has as its system Litomosoides carinii. Kind of data set: Antifilarial activity against Litomosoides carinii infections in the Jird at dose 100 mg/kg administered subcutaneously. The following applies: route subcutaneous.
For data set [16], the system named is Litomosoides carinii. Kind of data set: Antifilarial activity against Litomosoides carinii infections in the Jird at dose 600 mg/kg administered orally. The following applies: route oral. Format: functional. The procedure, abridged: as §1
The subject of data set [17] is Litomosoides carinii. Kind of data set: Antifilarial activity against Litomosoides carinii infections in the Jird at dose 200 mg/kg administered subcutaneously. Type of data set: functional. The following applies: route subcutaneous. In short, it runs like this:
as §1

Data set [18] has as its system Litomosoides carinii. Put plainly: Antifilarial activity against Litomosoides carinii infections in the Jird at dose 50 mg/kg administered subcutaneously. Type of data set: functional. The following applies: route subcutaneous. The procedure, abridged: as §1
Data set [19] has as its system Litomosoides carinii. Put plainly: Antifilarial activity against Litomosoides carinii infections in the Jird at dose 1.56 mg/kg administered subcutaneously. Format: functional. The following applies: route subcutaneous. The procedure, abridged:
as §1

Data set [20] concerns Litomosoides carinii. Kind of data set: Antifilarial activity against Litomosoides carinii infections in the Jird at dose 6.25 mg/kg administered subcutaneously. Format: functional. The following applies: route subcutaneous. In short, it runs like this:
as §1

The test system of data set [21] is Litomosoides carinii. Put plainly: Antifilarial activity against infections of Litomosoides carinii in the Jird by oral route(dose (mg/kg) is given in parentheses). Format: functional. In short, it runs like this: as §1

Consider `CCNCc1cc(Nc2cc(C(F)(F)F)nc(/N=C(\N)Nc3ccc(Cl)cc3)n2)ccc1OC`, for which the “Reduction of live worms” value worked out at 100% in data set [1]; 94% in data set [2]; 100% in data set [3]; 81% in data set [4]; 92% in data set [5]. In data set [6], the Animals dead was greater than 2.
With `CCN(CC)Cc1cc(Nc2cc(C(F)(F)F)nc(/N=C(\N)Nc3ccc(C(F)(F)F)cc3)n2)ccc1O`, the “Reduction of live worms” value is given as 100% in [1]; 100% in data set [2]; 22% in data set [7]; 98% in [4]; 100% in data set [8].
On to `CCN(C)Cc1cc(Nc2cc(C(F)(F)F)nc(/N=C(\N)Nc3ccc(Cl)c(Cl)c3)n2)ccc1O`, for which the “Reduction of live worms” value stood at 100% in data set [2]; 100% in data set [3]; 100% in data set [7]; 97% in data set [4]; 100% in [8].
Turning to `CCN(CC)Cc1cc(Nc2cc(C)nc(/N=C(\N)Nc3cc(Cl)cc(Cl)c3)n2)ccc1O`, the “Reduction of live worms” value in data set [9] was 0%; in [8] it was 68%. The same molecule registered an Animals dead in [6] greater than 2.
Regarding `CCN(CC)Cc1cc(Nc2cc(C(F)(F)F)nc(/N=C(\N)Nc3ccc(Cl)cc3)n2)ccc1O`, the “Reduction of live worms” value in [10], in data set [11], in [7] and in data set [4] was 100% throughout.
For `CN1CCN(Cc2cc(Nc3cc(C(F)(F)F)nc(/N=C(\N)Nc4ccc(Cl)c(Cl)c4)n3)ccc2O)CC1`, the “Reduction of live worms” value in data set [12] was 100%; in [1], 100%; in data set [2] it was 100%; in data set [13], 99%; in data set [14] it was 100%; in data set [4], 0%. In [6], the Animals dead is greater than 2.
`CCOc1ccc(Nc2nc(/N=C(\N)Nc3ccc(Cl)c(Cl)c3)nc3c2CCCC3)cc1CN(CC)CC`: the “Reduction of live worms” value in data set [2] is listed as 54%; in [15] it was 0%. Further, the Animals dead in data set [6] was greater than 2.
In the case of `CCCCN(CC)CCNc1cc(C)nc(/N=C(\N)Nc2ccc(Cl)c(Cl)c2)n1`, the “Reduction of live worms” value in data set [16] is recorded as 66%.
As to `CN(C)Cc1cc(Nc2cc(C(F)(F)F)nc(/N=C(\N)Nc3ccc(Cl)c(Cl)c3)n2)ccc1O`, the “Reduction of live worms” value was determined as 100% in data set [1], 100% in data set [2], 100% in data set [7] and 90% in [4].
Turning to `COc1ccc(Nc2cc(C(F)(F)F)nc(/N=C(\N)Nc3ccc(Cl)cc3)n2)cc1CN1CCCC1`, the “Reduction of live worms” value in data set [10] is 100%; in data set [11], 100%; in data set [7] it was 100%; in data set [4] it was 99%.
As to `CCNCc1cc(Nc2cc(C(F)(F)F)nc(/N=C(\N)Nc3ccc(Cl)c(Cl)c3)n2)ccc1O`, the “Reduction of live worms” value in [2] was found to be 100%; in data set [3] it was 100%; in data set [7], 97%; in data set [4], 97%; in [8], 100%.
In the case of `CN1CCN(Cc2cc(Nc3cc(C(F)(F)F)nc(/N=C(\N)Nc4ccc(C(F)(F)F)cc4)n3)ccc2O)CC1`, the “Reduction of live worms” value in [1] was 100%; in data set [2], 40%; in data set [17] it was 96%; in [4] it was 5%.
Turning to `CCN(CC)C(=O)N1CCN(C)CC1` [DIETHYLCARBAMAZINE], the results for the “Reduction of live worms” value in data set [18] and in data set [8] were 89% and 100%, respectively.
As to `COC(=O)Nc1nc2cc(C(=O)c3ccccc3)ccc2[nH]1` [MEBENDAZOLE], the “Reduction of live worms” value in [19] came out at 97%; in [20] it was 100%; in [3], 100%.
As to `Cc1ccc(C(=O)Nc2ccc(S(=O)(=O)O)c3cc(S(=O)(=O)O)cc(S(=O)(=O)O)c23)cc1NC(=O)c1cccc(NC(=O)Nc2cccc(C(=O)Nc3cc(C(=O)Nc4ccc(S(=O)(=O)O)c5cc(S(=O)(=O)O)cc(S(=O)(=O)O)c45)ccc3C)c2)c1` [SURAMIN], the “Reduction of live worms” value in data set [21] is listed as 98%.
